Data reported in ChEMBL document CHEMBL4261538, “Synthesis and molecular docking studies of xanthone attached amino acids as potential antimicrobial and anti-inflammatory agents” (Medchemcomm, 2017).
Values after ≈ are worked out from the molar mass of the structure shown. Active and inactive are the calls of the source. No cut-off for these calls is given here.

Experiments:
Staphylococcus aureus [1] = assay: Antibacterial activity against Staphylococcus aureus at 50 ug/ml incubated for 24 hrs by agar well diffusion method; type: functional; settings: read-out: DIZ
How it was run: (§1)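 Bacteria grown in nutrient broth at 37 °C for 24 h, then subcultured at room temperature. Compounds dissolved in DMSO at 5 mg mL⁻¹ and 5–20 µL added to 6 mm wells, giving 25, 50, 75, 100 µg per well. Gentamicin was the positive control and DMSO the negative control. Plates held at 37 °C for 24 h, then inhibition zone diameter (mm) measured. Values are means of three determinations.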

Fusarium oxysporum [2] = assay: Antifungal activity against Fusarium oxysporum at 25 ug/ml incubated for 48 hrs by agar well diffusion method; type: functional
How it was run: (§2)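 Compounds dissolved in DMSO at 5 mg mL⁻¹ and 5–20 µL added to 6 mm wells, giving 25, 50, 75, 100 µg per well. Bavistin was the positive control and DMSO the negative control. Plates incubated at 28 °C for 48 h, then inhibition zone diameter (mm) measured. Values are means of three determinations.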

Aspergillus niger [3] = assay: Antifungal activity against Aspergillus niger at 75 ug/ml incubated for 48 hrs by agar well diffusion method; type: functional; settings: read-out: DIZ; how it was run: as §2
Candida albicans [4] = assay: Antifungal activity against Candida albicans at 50 ug/ml incubated for 48 hrs by agar well diffusion method; type: functional; settings: for zone of inhibition at 50 µg/mL: read-out: DIZ; how it was run: as §2
Erythrocyte = assay: Anti-inflammatory activity in human RBC assessed as inhibition of hypotonic solution-induced hemolysis after 10 mins by spectrophotometric method; type: functional, cell-based
How it was run: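 Human blood (heparinized) washed with 0.9% saline, packed cells made into a 40% v/v stock in isotonic phosphate buffer (154 mM NaCl, 10 mM sodium phosphate, pH 7.4). Stock RBC mixed with hypotonic buffer (50 mM NaCl, 10 mM phosphate, pH 7.4) plus sample at 20–100 µg mL⁻¹.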

Klebsiella pneumoniae [5] = assay: Antibacterial activity against Klebsiella pneumoniae at 25 ug/ml incubated for 24 hrs by agar well diffusion method; type: functional; settings: for zone of inhibition at 25 µg/mL: read-out: DIZ; how it was run: as §1
Staphylococcus aureus [6] = assay: Antibacterial activity against Staphylococcus aureus at 25 ug/ml incubated for 24 hrs by agar well diffusion method; type: functional; settings: read-out: DIZ; how it was run: as §1
Klebsiella pneumoniae [7] = assay: Antibacterial activity against Klebsiella pneumoniae at 100 ug/ml incubated for 24 hrs by agar well diffusion method; type: functional; settings: for zone of inhibition at 100 µg/mL: read-out: DIZ; how it was run: as §1
Bacillus subtilis [8] = assay: Antibacterial activity against Bacillus subtilis at 25 ug/ml incubated for 24 hrs by agar well diffusion method; type: functional; settings: for zone of inhibition at 25 µg/mL: read-out: DIZ; how it was run: as §1
Staphylococcus aureus [9] = assay: Antibacterial activity against Staphylococcus aureus at 75 ug/ml incubated for 24 hrs by agar well diffusion method; type: functional; settings: read-out: DIZ; how it was run: as §1
Bacillus subtilis [10] = assay: Antibacterial activity against Bacillus subtilis at 50 ug/ml incubated for 24 hrs by agar well diffusion method; type: functional; settings: for zone of inhibition at 50 µg/mL: read-out: DIZ; how it was run: as §1
Fusarium oxysporum [11] = assay: Antifungal activity against Fusarium oxysporum at 50 ug/ml incubated for 48 hrs by agar well diffusion method; type: functional; how it was run: as §2
Klebsiella pneumoniae [12] = assay: Antibacterial activity against Klebsiella pneumoniae at 75 ug/ml incubated for 24 hrs by agar well diffusion method; type: functional; settings: for zone of inhibition at 75 µg/mL: read-out: DIZ; how it was run: as §1
Staphylococcus aureus [13] = assay: Antibacterial activity against Staphylococcus aureus at 100 ug/ml incubated for 24 hrs by agar well diffusion method; type: functional; settings: read-out: DIZ; how it was run: as §1
Fusarium oxysporum [14] = assay: Antifungal activity against Fusarium oxysporum at 75 ug/ml incubated for 48 hrs by agar well diffusion method; type: functional; settings: for zone of inhibition at 75 µg/mL: read-out: DIZ; how it was run: as §2
Bacillus subtilis [15] = assay: Antibacterial activity against Bacillus subtilis at 75 ug/ml incubated for 24 hrs by agar well diffusion method; type: functional; settings: read-out: DIZ; how it was run: as §1
Aspergillus niger [16] = assay: Antifungal activity against Aspergillus niger at 50 ug/ml incubated for 48 hrs by agar well diffusion method; type: functional; settings: read-out: DIZ; how it was run: as §2
Escherichia coli [17] = assay: Antibacterial activity against Escherichia coli at 75 ug/ml incubated for 24 hrs by agar well diffusion method; type: functional; settings: read-out: DIZ; how it was run: as §1
Candida albicans [18] = assay: Antifungal activity against Candida albicans at 100 ug/ml incubated for 48 hrs by agar well diffusion method; type: functional; settings: read-out: DIZ; how it was run: as §2
Escherichia coli [19] = assay: Antibacterial activity against Escherichia coli at 25 ug/ml incubated for 24 hrs by agar well diffusion method; type: functional; settings: read-out: DIZ; how it was run: as §1
Fusarium oxysporum [20] = assay: Antifungal activity against Fusarium oxysporum at 100 ug/ml incubated for 48 hrs by agar well diffusion method; type: functional; settings: for zone of inhibition at 100 µg/mL: read-out: DIZ; how it was run: as §2
Aspergillus niger [21] = assay: Antifungal activity against Aspergillus niger at 25 ug/ml incubated for 48 hrs by agar well diffusion method; type: functional; settings: read-out: DIZ; how it was run: as §2
Klebsiella pneumoniae [22] = assay: Antibacterial activity against Klebsiella pneumoniae at 50 ug/ml incubated for 24 hrs by agar well diffusion method; type: functional; settings: for zone of inhibition at 50 µg/mL: read-out: DIZ; how it was run: as §1
Bacillus subtilis [23] = assay: Antibacterial activity against Bacillus subtilis at 100 ug/ml incubated for 24 hrs by agar well diffusion method; type: functional; settings: read-out: DIZ; how it was run: as §1
Candida albicans [24] = assay: Antifungal activity against Candida albicans at 25 ug/ml incubated for 48 hrs by agar well diffusion method; type: functional; settings: for zone of inhibition at 25 µg/mL: read-out: DIZ; how it was run: as §2
Aspergillus niger [25] = assay: Antifungal activity against Aspergillus niger at 100 ug/ml incubated for 48 hrs by agar well diffusion method; type: functional; settings: read-out: DIZ; how it was run: as §2
Escherichia coli [26] = assay: Antibacterial activity against Escherichia coli at 50 ug/ml incubated for 24 hrs by agar well diffusion method; type: functional; settings: read-out: DIZ; how it was run: as §1
Candida albicans [27] = assay: Antifungal activity against Candida albicans at 75 ug/ml incubated for 48 hrs by agar well diffusion method; type: functional; settings: read-out: DIZ; how it was run: as §2
Escherichia coli [28] = assay: Antibacterial activity against Escherichia coli at 100 ug/ml incubated for 24 hrs by agar well diffusion method; type: functional; settings: read-out: DIZ; how it was run: as §1

## CC(C)C[C@H](N)C(=O)Oc1ccc2c(=O)c3ccccc3oc2c1.Cl
Staphylococcus aureus [1]
  zone of inhibition at 50 µg/mL: 12 mm
Fusarium oxysporum [2]; read-out: DIZ
  zone of inhibition at 25 µg/mL: 9 mm
Aspergillus niger [3]
  zone of inhibition at 75 µg/mL: 19 mm
Candida albicans [4]
  zone of inhibition at 50 µg/mL: 15 mm
Erythrocyte
  IC50: 70 µg/mL
Klebsiella pneumoniae [5]
  zone of inhibition at 25 µg/mL: 10 mm
Staphylococcus aureus [6]
  zone of inhibition at 25 µg/mL: 9 mm
Klebsiella pneumoniae [7]
  zone of inhibition at 100 µg/mL: 26 mm
Bacillus subtilis [8]
  zone of inhibition at 25 µg/mL: 13 mm
Staphylococcus aureus [9]
  zone of inhibition at 75 µg/mL: 15 mm
Bacillus subtilis [10]
  zone of inhibition at 50 µg/mL: 19 mm
Fusarium oxysporum [11]; read-out: DIZ
  zone of inhibition at 50 µg/mL: 13 mm
Klebsiella pneumoniae [12]
  zone of inhibition at 75 µg/mL: 22 mm
Staphylococcus aureus [13]
  zone of inhibition at 100 µg/mL: 21 mm
Fusarium oxysporum [14]
  zone of inhibition at 75 µg/mL: 17 mm
Bacillus subtilis [15]
  zone of inhibition at 75 µg/mL: 24 mm
Aspergillus niger [16]
  zone of inhibition at 50 µg/mL: 14 mm
Escherichia coli [17]
  zone of inhibition at 75 µg/mL: 20 mm
Candida albicans [18]
  zone of inhibition at 100 µg/mL: 21 mm
Escherichia coli [19]
  zone of inhibition at 25 µg/mL: 8 mm
Fusarium oxysporum [20]
  zone of inhibition at 100 µg/mL: 19 mm
Aspergillus niger [21]
  zone of inhibition at 25 µg/mL: 10 mm
Klebsiella pneumoniae [22]
  zone of inhibition at 50 µg/mL: 16 mm
Bacillus subtilis [23]
  zone of inhibition at 100 µg/mL: 29 mm
Candida albicans [24]
  zone of inhibition at 25 µg/mL: 10 mm
Aspergillus niger [25]
  zone of inhibition at 100 µg/mL: 22 mm
Escherichia coli [26]
  zone of inhibition at 50 µg/mL: 14 mm
Candida albicans [27]
  zone of inhibition at 75 µg/mL: 19 mm
Escherichia coli [28]
  zone of inhibition at 100 µg/mL: 24 mm

## CC[C@H](C)[C@H](NC(=O)OC(C)(C)C)C(=O)Oc1ccc2c(=O)c3ccccc3oc2c1
Staphylococcus aureus [1]
  zone of inhibition at 50 µg/mL: 10 mm
Fusarium oxysporum [2]
  diameter of the inhibition zone (DIZ): inactive
Aspergillus niger [3]
  zone of inhibition at 75 µg/mL: 16 mm
Candida albicans [4]
  zone of inhibition at 50 µg/mL: 13 mm
Erythrocyte
  IC50: 60 µg/mL (≈ 141 µM)
Klebsiella pneumoniae [5]
  zone of inhibition at 25 µg/mL: 7 mm
Staphylococcus aureus [6]
  zone of inhibition at 25 µg/mL: 4 mm
Klebsiella pneumoniae [7]
  zone of inhibition at 100 µg/mL: 25 mm
Bacillus subtilis [8]
  zone of inhibition at 25 µg/mL: 7 mm
Staphylococcus aureus [9]
  zone of inhibition at 75 µg/mL: 15 mm
Bacillus subtilis [10]
  zone of inhibition at 50 µg/mL: 11 mm
Fusarium oxysporum [11]
  diameter of the inhibition zone (DIZ): inactive
Klebsiella pneumoniae [12]
  zone of inhibition at 75 µg/mL: 20 mm
Staphylococcus aureus [13]
  zone of inhibition at 100 µg/mL: 19 mm
Fusarium oxysporum [14]
  diameter of the inhibition zone (DIZ): inactive
Bacillus subtilis [15]
  zone of inhibition at 75 µg/mL: 14 mm
Aspergillus niger [16]
  zone of inhibition at 50 µg/mL: 12 mm
Escherichia coli [17]
  zone of inhibition at 75 µg/mL: 19 mm
Candida albicans [18]
  zone of inhibition at 100 µg/mL: 22 mm
Escherichia coli [19]
  zone of inhibition at 25 µg/mL: 8 mm
Fusarium oxysporum [20]
  diameter of the inhibition zone (DIZ): inactive
Aspergillus niger [21]
  zone of inhibition at 25 µg/mL: 8 mm
Klebsiella pneumoniae [22]
  zone of inhibition at 50 µg/mL: 14 mm
Bacillus subtilis [23]
  zone of inhibition at 100 µg/mL: 19 mm
Candida albicans [24]
  zone of inhibition at 25 µg/mL: 9 mm
Aspergillus niger [25]
  zone of inhibition at 100 µg/mL: 20 mm
Escherichia coli [26]
  zone of inhibition at 50 µg/mL: 12 mm
Candida albicans [27]
  zone of inhibition at 75 µg/mL: 17 mm
Escherichia coli [28]
  zone of inhibition at 100 µg/mL: 22 mm

## O=c1c2ccccc2oc2cc(O)ccc12
Staphylococcus aureus [1]
  zone of inhibition at 50 µg/mL: 7 mm
Fusarium oxysporum [2]
  diameter of the inhibition zone (DIZ): inactive
Aspergillus niger [3]
  zone of inhibition at 75 µg/mL: 9 mm
Candida albicans [4]
  diameter of the inhibition zone (DIZ): inactive
Erythrocyte
  IC50: 90 µg/mL (≈ 424 µM)
Klebsiella pneumoniae [5]
  diameter of the inhibition zone (DIZ): inactive
Staphylococcus aureus [6]
  zone of inhibition at 25 µg/mL: 4 mm
Klebsiella pneumoniae [7]
  diameter of the inhibition zone (DIZ): inactive
Bacillus subtilis [8]
  diameter of the inhibition zone (DIZ): inactive
Staphylococcus aureus [9]
  zone of inhibition at 75 µg/mL: 11 mm
Bacillus subtilis [10]
  diameter of the inhibition zone (DIZ): inactive
Fusarium oxysporum [11]
  diameter of the inhibition zone (DIZ): inactive
Klebsiella pneumoniae [12]
  diameter of the inhibition zone (DIZ): inactive
Staphylococcus aureus [13]
  zone of inhibition at 100 µg/mL: 14 mm
Fusarium oxysporum [14]
  zone of inhibition at 75 µg/mL: 5 mm
Bacillus subtilis [15]
  zone of inhibition at 75 µg/mL: 6 mm
Aspergillus niger [16]
  zone of inhibition at 50 µg/mL: 7 mm
Escherichia coli [17]
  zone of inhibition at 75 µg/mL: 11 mm
Candida albicans [18]
  zone of inhibition at 100 µg/mL: 10 mm
Escherichia coli [19]
  zone of inhibition at 25 µg/mL: 3 mm
Fusarium oxysporum [20]
  zone of inhibition at 100 µg/mL: 9 mm
Aspergillus niger [21]
  zone of inhibition at 25 µg/mL: 4 mm
Klebsiella pneumoniae [22]
  diameter of the inhibition zone (DIZ): inactive
Bacillus subtilis [23]
  zone of inhibition at 100 µg/mL: 10 mm
Candida albicans [24]
  diameter of the inhibition zone (DIZ): inactive
Aspergillus niger [25]
  zone of inhibition at 100 µg/mL: 11 mm
Escherichia coli [26]
  zone of inhibition at 50 µg/mL: 7 mm
Candida albicans [27]
  zone of inhibition at 75 µg/mL: 6 mm
Escherichia coli [28]
  zone of inhibition at 100 µg/mL: 13 mm
